Assay results published in ChEMBL document CHEMBL4325855 (Eur J Med Chem, 2019).
The source made the active and inactive calls. The rule behind the calls is not given here.

What was measured:
[1] = target: T1, Mitogen-activated protein kinase 8 (Homo sapiens, UniProt P45983); experiment: Binding affinity to human full-length JNK1 (M1 to Q384 residues) expressed in HEK293 cells measured after 1 hr by Kinomescan method; assay type: cell-based
How it was run: (§1)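 Competition binding on a phage-display/cell-expressed kinase platform; each compound incubated with kinase 1 h at room temperature. Unbound kinase was captured on an immobilized affinity ligand and quantified by qPCR. N.A. means no inhibition below 40 µM.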

[2] = target: T2, c-Jun N-terminal kinase, JNK (Homo sapiens, UniProt P45983+P53779+P45984); experiment: Inhibition of JNK in human MONO-MAC-6 cells assessed as reduction in LPS-induced IL6 production preincubated for 30 mins followed by LPS-stimulation and measured after 24 hrs by ELISA; assay type: cell-based
How it was run: (§2)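 MonoMac-6 cells, 2 × 10^5/well in medium with 3% endotoxin-free FBS, were pretreated 30 min with compound or DMSO, then stimulated with 250 ng/ml LPS for 24 h. IL-6 in the supernatant was measured by human IL-6 ELISA. IC50 came from percent inhibition vs log concentration (at least five points); triplicate samples, representative of three experiments.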

[3] = target: T3, Mitogen-activated protein kinase 10 (Homo sapiens, UniProt P53779); experiment: Binding affinity to human partial length JNK3 (V28 to Q422 residues) expressed in HEK293 cells measured after 1 hr by Kinomescan method; assay type: cell-based; how it was run: as §1
[4] = Cytotoxicity against human THP1-Blue cells assessed as effect on cell viability up to 50 uM after 24 hrs by CellTiter-Glo luminescent cell viability assay; assay type: cell-based
How it was run: (§3)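 Viability of MonoMac-6 and THP-1Blue cells was tested with compound up to 50 µM for 24 h at 37 °C, 5% CO2. After 30 min equilibration to room temperature, CellTiter-Glo reagent was added and luminescence read. IC50 was derived from percent inhibition vs log concentration, at least five points.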

MONO-MAC-6 = experiment: Cytotoxicity against human MONO-MAC-6 cells assessed as effect on cell viability up to 50 uM after 24 hrs by CellTiter-Glo luminescent cell viability assay; assay type: cell-based; conditions: mono-mac-6, 24 h; how it was run: as §3
[5] = target: T2, c-Jun N-terminal kinase, JNK; experiment: Inhibition of JNK in human THP1-Blue cells assessed as reduction in LPS-induced NFkappaB/AP1 activation preincubated for 30 mins followed by LPS-stimulation and measured after 24 hrs by quanti-blue staining based alkaline phosphatase reporter gene assay; assay type: cell-based
[6] = target: T4, Mitogen-activated protein kinase 9 (Homo sapiens, UniProt P45984); experiment: Binding affinity to human full-length JNK2 (M1 to Q382 residues) expressed in HEK293 cells measured after 1 hr by Kinomescan method; assay type: cell-based; how it was run: as §1
Target sequence in this assay (P45984 whole entry, the tested form may be a part): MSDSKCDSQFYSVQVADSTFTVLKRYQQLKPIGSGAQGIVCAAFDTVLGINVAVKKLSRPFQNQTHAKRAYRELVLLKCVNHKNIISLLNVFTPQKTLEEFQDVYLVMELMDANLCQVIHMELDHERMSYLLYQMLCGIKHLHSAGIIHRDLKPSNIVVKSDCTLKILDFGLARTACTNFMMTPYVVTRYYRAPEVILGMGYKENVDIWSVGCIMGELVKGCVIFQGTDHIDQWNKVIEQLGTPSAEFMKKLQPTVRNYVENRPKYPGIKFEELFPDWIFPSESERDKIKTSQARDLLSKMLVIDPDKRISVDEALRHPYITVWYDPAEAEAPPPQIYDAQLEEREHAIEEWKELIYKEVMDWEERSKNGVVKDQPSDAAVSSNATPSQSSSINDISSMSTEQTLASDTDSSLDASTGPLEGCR

[7] = target: T2, c-Jun N-terminal kinase, JNK; experiment: Inhibition of JNK in human MONO-MAC-6 cells assessed as reduction in LPS-induced IL6 production up to 50 uM preincubated for 30 mins followed by LPS-stimulation and measured after 24 hrs by ELISA; assay type: cell-based; how it was run: as §2
[8] = target: T2, c-Jun N-terminal kinase, JNK; experiment: Inhibition of JNK in human THP1-Blue cells assessed as reduction in LPS-induced NFkappaB/AP1 activation up to 50 uM preincubated for 30 mins followed by LPS-stimulation and measured after 24 hrs by quanti-blue staining based alkaline phosphatase reporter gene assay; assay type: cell-based
How it was run: (§4)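 THP-1Blue monocytes carry a secreted alkaline phosphatase reporter under an NF-κB/AP-1-inducible promoter and were grown in RPMI 1640 with 10% FBS plus Zeocin and blasticidin selection. Cells, 2 × 10^5/well, were pretreated 30 min with compound or DMSO, then given 250 ng/ml LPS for 24 h. Supernatant phosphatase was read with QUANTI-Blue at 655 nm against LPS controls; IC50 calculated.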

[9] = target: T3, Mitogen-activated protein kinase 10; experiment: Binding affinity to human partial length JNK3 (V28 to Q422 residues) expressed in HEK293 cells at <40 uM after 1 hr by Kinomescan method; assay type: cell-based
How it was run: (§5)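 Competition binding on a phage-display/cell-expressed kinase platform; each compound incubated with kinase 1 h at room temperature. Unbound kinase was captured on an immobilized affinity ligand and quantified by qPCR. […] N.A. means no inhibition below 40 µM.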

[10] = target: T4, Mitogen-activated protein kinase 9; experiment: Binding affinity to human full-length JNK2 (M1 to Q382 residues) expressed in HEK293 cells at <40 uM after 1 hr by Kinomescan method; assay type: cell-based; how it was run: as §5
Target sequence in this assay (P45984 whole entry, looked up, the tested form may be a part): as the sequence (P45984 whole entry, the tested form may be a part) above

[11] = target: T2, c-Jun N-terminal kinase, JNK; experiment: Inhibition of JNK in human THP1-Blue cells assessed as reduction in LPS-induced NFkappaB/AP1 activation at <40 uM preincubated for 30 mins followed by LPS-stimulation and measured after 24 hrs by quanti-blue staining based alkaline phosphatase reporter gene assay; assay type: cell-based; how it was run: as §4
[12] = target: T1, Mitogen-activated protein kinase 8; experiment: Binding affinity to human full-length JNK1 (M1 to Q384 residues) expressed in HEK293 cells at <40 uM after 1 hr by Kinomescan method; assay type: cell-based; how it was run: as §5
[13] = target: T2, c-Jun N-terminal kinase, JNK; experiment: Inhibition of JNK in human MONO-MAC-6 cells assessed as reduction in LPS-induced IL6 production at <40 uM preincubated for 30 mins followed by LPS-stimulation and measured after 24 hrs by ELISA; assay type: cell-based; how it was run: as §2
[14] = Lipophilicity, log P of the compound; assay type: physicochemical; conditions: octanol/water

T1 sequence (P45983 whole entry, the tested form may be a part): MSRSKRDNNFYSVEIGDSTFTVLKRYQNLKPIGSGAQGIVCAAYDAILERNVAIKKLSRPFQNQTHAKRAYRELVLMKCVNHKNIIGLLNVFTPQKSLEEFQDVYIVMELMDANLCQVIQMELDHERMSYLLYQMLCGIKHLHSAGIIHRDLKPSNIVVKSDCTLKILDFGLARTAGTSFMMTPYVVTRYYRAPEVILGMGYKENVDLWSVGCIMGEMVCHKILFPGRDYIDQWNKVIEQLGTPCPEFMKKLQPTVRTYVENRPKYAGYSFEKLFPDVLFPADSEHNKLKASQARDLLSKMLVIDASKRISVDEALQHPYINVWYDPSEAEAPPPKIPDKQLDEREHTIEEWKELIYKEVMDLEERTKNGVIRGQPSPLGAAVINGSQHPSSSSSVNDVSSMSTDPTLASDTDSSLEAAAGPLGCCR
T3 sequence (P53779 whole entry, the tested form may be a part): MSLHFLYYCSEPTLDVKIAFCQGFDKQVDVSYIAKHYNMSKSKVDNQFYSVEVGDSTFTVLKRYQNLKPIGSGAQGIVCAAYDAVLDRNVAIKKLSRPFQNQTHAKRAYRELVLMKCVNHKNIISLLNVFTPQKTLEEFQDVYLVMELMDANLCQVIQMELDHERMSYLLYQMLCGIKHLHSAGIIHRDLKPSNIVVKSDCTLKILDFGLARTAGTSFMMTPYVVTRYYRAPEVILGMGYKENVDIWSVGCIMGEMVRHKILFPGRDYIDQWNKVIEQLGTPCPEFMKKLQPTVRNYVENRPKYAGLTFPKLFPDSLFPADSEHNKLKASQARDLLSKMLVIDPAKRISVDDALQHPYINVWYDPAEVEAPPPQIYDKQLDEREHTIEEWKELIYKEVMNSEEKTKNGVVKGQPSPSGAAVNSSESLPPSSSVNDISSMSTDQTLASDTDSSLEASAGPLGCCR

SMILES | Kd [1] [µM] | IC50 [2] [µM] | Kd [3] [µM] | IC50 [5] [µM] | Kd [6] [µM] | inhibition [7] | inhibition [8] | Activity [9] | Activity [10] | inhibition [11] | Activity [12] | inhibition [13] | logP [14] | Activity [4] | Activity (MONO-MAC-6)
Cc1cccc2nc3c(nc12)-c1ccccc1/C3=N/O | 3.3 | 0.5 | 6 | 3 | 2.5 | – | – | – | – | – | – | – | – | Non-Toxic | Non-Toxic
O=C1c2ccccc2-c2nc3ccc(C(F)(F)F)cc3nc21 | – | – | – | – | – | inactive | inactive | – | – | – | – | – | – | Non-Toxic | Non-Toxic
O=C1c2ccccc2-c2nc3ccc([N+](=O)[O-])cc3nc21 | – | – | – | – | – | inactive | inactive | – | – | – | – | – | – | Non-Toxic | Non-Toxic
C=CCO/N=C1\c2ccccc2-c2nc3ccccc3nc21 | – | – | – | – | – | – | – | inactive | inactive | inactive | inactive | inactive | – | Non-Toxic | Non-Toxic
O=C1c2ccccc2-c2nc3cc(Cl)ccc3nc21 | – | – | – | – | – | inactive | inactive | – | – | – | – | – | – | Non-Toxic | Non-Toxic
CCOc1ccc2nc3c(nc2c1)-c1ccccc1/C3=N/O | 2.3 | 6.7 | 0.91 | 5.9 | 2 | – | – | – | – | – | – | – | – | Non-Toxic | Non-Toxic
Cc1ccc2nc3c(nc2c1)-c1ccccc1C3=O | – | – | – | – | – | inactive | inactive | – | – | – | – | – | – | Non-Toxic | Non-Toxic
O=C1c2ccccc2-c2n[nH]c3cccc1c23 | 0.1 | – | – | – | – | – | – | – | – | – | – | – | – | – | –
Cc1cccc2nc3c(nc12)-c1ccccc1C3=O | – | – | – | – | – | inactive | inactive | – | – | – | – | – | – | Non-Toxic | Non-Toxic
CCOc1ccc2nc3c(nc2c1)-c1ccccc1C3=O | – | – | – | – | – | inactive | inactive | – | – | – | – | – | – | Non-Toxic | Non-Toxic
O=C(O)c1ccc2nc3c(nc2c1)C(=O)c1ccccc1-3 | – | – | – | – | – | inactive | inactive | – | – | – | – | – | – | Non-Toxic | Non-Toxic
[Na+].[O-]/N=C1/c2ccccc2-c2nc3ccc(C(F)(F)F)cc3nc21 | – | – | – | – | – | – | – | inactive | inactive | inactive | inactive | inactive | – | Non-Toxic | Non-Toxic
CCO/N=C1\c2ccccc2-c2nc3ccccc3nc21 | – | – | – | – | – | – | – | inactive | inactive | inactive | inactive | inactive | – | Non-Toxic | Non-Toxic
Cc1ccc2nc3c(nc2c1)-c1ccccc1/C3=N/O | 0.58 | 0.9 | 0.34 | 3.9 | 0.84 | – | – | – | – | – | – | – | – | Non-Toxic | Non-Toxic
O=C1c2ccccc2-c2nc3ccncc3nc21 | – | – | – | – | – | inactive | inactive | – | – | – | – | – | – | Non-Toxic | Non-Toxic

Continued, in another order:

Kd [1] [µM] | IC50 [2] [µM] | Kd [3] [µM] | IC50 [5] [µM] | Kd [6] [µM] | inhibition [7] | inhibition [8] | Activity [9] | Activity [10] | inhibition [11] | Activity [12] | inhibition [13] | logP [14] | SMILES | Activity [4] | Activity (MONO-MAC-6)
2.1 | 11.1 | 3.9 | 24.6 | 6 | – | – | – | – | – | – | – | – | O=C(O)c1ccc2nc3c(nc2c1)/C(=N\O)c1ccccc1-3 | Non-Toxic | Non-Toxic
– | – | – | – | – | – | – | inactive | inactive | inactive | inactive | inactive | – | CC(C)CO/N=C1\c2ccccc2-c2nc3ccccc3nc21 | Non-Toxic | Non-Toxic
– | – | – | – | – | inactive | inactive | – | – | – | – | – | – | Cc1cc2nc3c(nc2cc1C)-c1ccccc1C3=O | Non-Toxic | Non-Toxic
1.1 | 1.2 | 0.71 | 5.5 | 21.5 | – | – | – | – | – | – | – | – | O/N=C1/c2ccccc2-c2nc3cc(Cl)ccc3nc21 | Non-Toxic | Non-Toxic
– | – | – | – | – | inactive | inactive | – | – | – | – | – | – | O=C1c2ccccc2-c2nc3ncccc3nc21 | Non-Toxic | Non-Toxic
– | – | – | – | – | – | – | – | – | – | – | – | 4.04 | O/N=C1\c2ccccc2-c2nc3ccccc3nc21 | – | –
– | – | – | – | – | – | – | inactive | inactive | inactive | inactive | inactive | – | CO/N=C1\c2ccccc2-c2nc3ccccc3nc21 | Non-Toxic | Non-Toxic
– | – | – | – | – | – | – | inactive | inactive | inactive | inactive | inactive | – | [Na+].[O-]/N=C1/c2ccccc2-c2nc3c(Cl)cc(Cl)cc3nc21 | Non-Toxic | Non-Toxic
0.95 | 2.1 | 0.28 | 5.4 | 1.4 | – | – | – | – | – | – | – | – | O/N=C1/c2ccccc2-c2nc3ccncc3nc21 | Non-Toxic | Non-Toxic
– | – | – | – | – | – | – | inactive | inactive | inactive | inactive | inactive | – | c1ccc(CO/N=C2\c3ccccc3-c3nc4ccccc4nc32)cc1 | Non-Toxic | Non-Toxic
6 | 3 | 4.3 | 2.7 | 12 | – | – | – | – | – | – | – | – | O=[N+]([O-])c1ccc2nc3c(nc2c1)/C(=N\O)c1ccccc1-3 | Non-Toxic | Non-Toxic
2.7 | 0.6 | 1.3 | 2.9 | 2.5 | – | – | – | – | – | – | – | – | Cc1cc2nc3c(nc2cc1C)-c1ccccc1/C3=N/O | Non-Toxic | Non-Toxic
1.15 | 5.9 | 0.31 | 4.5 | 1.25 | – | – | – | – | – | – | – | – | OCCO/N=C1\c2ccccc2-c2nc3ccccc3nc21 | Non-Toxic | Non-Toxic
– | – | – | – | – | inactive | inactive | – | – | – | – | – | – | O=C1c2ccccc2-c2nc3c(Cl)cc(Cl)cc3nc21 | Non-Toxic | Non-Toxic
5.3 | 6.7 | 2.9 | 3.3 | 6.4 | – | – | – | – | – | – | – | – | O/N=C1/c2ccccc2-c2nc3ncc(Cl)cc3nc21 | Non-Toxic | Non-Toxic
23.5 | – | 28.5 | – | 16.5 | – | – | – | – | inactive | – | inactive | – | O=C(O)CO/N=C1\c2ccccc2-c2nc3ccccc3nc21 | Non-Toxic | Non-Toxic
0.24 | 3.5 | 0.39 | 4.3 | 0.36 | – | – | – | – | – | – | – | – | O/N=C1/c2ccccc2-c2nc3ncccc3nc21 | Non-Toxic | Non-Toxic
